# From ChEMBL document CHEMBL4038332, “Substituted N-Phenyl-5-(2-(phenylamino)thiazol-4-yl)isoxazole-3-carboxamides Are Valuable Antitubercular Candidates that Evade Innate Efflux Machinery” (J Med Chem, 2017)
# Tests used:
# [1] = Selectivity index, ratio of IC50 for human MDM cells to MIC90 for Mycobacterium tuberculosis H37Rv; assay type: toxicity; conditions: read-out: Selectivity Index
# [2] = test system: Mycobacterium tuberculosis; assay: Antimycobacterial activity against wild type Mycobacterium tuberculosis H37Rv incubated for 14 days by broth microdilution assay; assay type: functional; conditions: 336 h
# Pseudomonas aeruginosa = assay: Antibacterial activity against Pseudomonas aeruginosa ATCC 27853 after 24 hrs by spectrophotometric analysis; assay type: functional; conditions: ATCC 27853, 24 h
# How it was run: (§1)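 Log-phase culture in Mueller Hinton broth at 37 °C with shaking for 3-4 h, pelleted, adjusted at 600 nm in 10 mM phosphate buffer pH 7. Final inoculum approx. 5 × 10^5 CFU/mL. Twofold serial dilutions, final 100 to 0.2 µg/mL. Aerobic incubation 24 h at 37 °C. MIC is the lowest concentration with no visible growth, also read by resazurin (no blue-to-pink change).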
# [3] = Intrinsic clearance in human liver microsomes at 1 uM by HPLC-MS/MS analysis; assay type: ADME, microsome; conditions: read-out: CLH
# How it was run: (§2)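 Compound at 1 µM incubated 60 min at 37 °C with pooled HLM (1 mg protein/mL) and an NADPH-regenerating system in 100 mM PBS pH 7.4, after 5 min preheating. Sampled at 0, 15, 30, 60 min, quenched with two volumes of acetonitrile, centrifuged, and supernatant analysed by HPLC-MS/MS. CLint = (0.693/t1/2) × (mL incubation/mg microsomes) × 45 mg/g liver × 20 g liver/kg.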
# [4] = Half life in human liver microsomes at 1 uM by HPLC-MS/MS analysis; assay type: ADME, microsome; how it was run: as §2
# [5] = test system: Mycobacterium tuberculosis; assay: Antimycobacterial activity against nonreplicating Mycobacterium tuberculosis H37Rv ATCC 27924 incubated for 5 days under hypoxic condition followed by 2 days incubation under normal atmosphere by MTT dye based broth microdilution assay; assay type: functional
# How it was run: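 Mtb H37Rv ATCC27924 adapted to hypoxia: grown in 8 mL MB7H9, tubes tightly capped and sealed, standing at 37 °C for 8 weeks; methylene blue (final 1.5 µg/mL) monitored O2 depletion. Cells exposed to varying compound concentrations 5 days at 37 °C in anaerobic jar (indicator strip), then 2 days normal atmosphere recovery; MTT to final 2.5%, overnight at room temperature; MIC = lowest concentration with no colour change; triplicate.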
# [6] = Cytotoxicity against human MDM cells assessed as reduction in cell viability after 3 days by AlamarBlue assay; assay type: cell-based; conditions: 72 h
# How it was run: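 Macrophages came from healthy donors' PBMC (Ficoll gradient), differentiated 7 days in RPMI-1640/10% FCS with 20 ng/mL M-CSF at 37 °C, 5% CO2. 5 × 10^4 cells/well exposed to compounds for 3 days. Viability by AlamarBlue fluorescence (ex 540/35, em 590/20). IC50 taken as the highest concentration leaving 50% of cells viable relative to control.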
# Escherichia coli = assay: Antibacterial activity against Escherichia coli ATCC 25922 after 24 hrs by spectrophotometric analysis; assay type: functional; conditions: ATCC 25922, 24 h; how it was run: as §1
# Staphylococcus aureus = assay: Antibacterial activity against Staphylococcus aureus ATCC 25923 after 24 hrs by spectrophotometric analysis; assay type: functional; conditions: ATCC 25923, 24 h; how it was run: as §1
# Enterococcus faecium = assay: Antibacterial activity against Enterococcus faecium ATCC 35667 after 24 hrs by spectrophotometric analysis; assay type: functional; conditions: ATCC 35667, 24 h; how it was run: as §1
# Candida albicans = assay: Antifungal activity against Candida albicans ATCC 11006 after 48 hrs by spectrophotometric analysis; assay type: functional; conditions: ATCC 11006, 48 h
# How it was run: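 Broth microdilution in RPMI per CLSI M27-A3. Inoculum adjusted to 0.5 McFarland in phosphate buffer, diluted to about 10^3 CFU/mL final and used within 30 min. Compounds at final 100 to 0.2 µg/mL (twofold). Aerobic incubation 48 h at 37 °C. MIC is the lowest concentration without visible growth, also checked by resazurin colour change.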
# [7] = test system: Mycobacterium tuberculosis; assay: Antimycobacterial activity against wild type Mycobacterium tuberculosis H37Rv incubated for 14 days in presence of Verapamil by broth microdilution assay; assay type: functional; conditions: 336 h
# [8] = test system: Mycobacterium tuberculosis; assay: Antimycobacterial activity against wild type Mycobacterium tuberculosis H37Rv incubated for 14 days in presence of Thioridazine by broth microdilution assay; assay type: functional; conditions: 336 h
# [9] = test system: Mycobacterium tuberculosis H37Rv; assay: Inhibition of efflux pump in wild type Mycobacterium tuberculosis H37Rv assessed as increase in accumulation of ethidium bromide by measuring relative final fluorescence index at 2.6 uM measured every second for 60 mins in absence of glucose by real time fluorimetric method
Structure (SMILES),MIC90 [2],further results
O=C(Nc1ccccc1)c1cc(-c2csc(Nc3cc(Cl)cc(Cl)c3)n2)on1,–,selectivity ratio [1]: > 500
CCN(CC)C(=O)c1cc(-c2csc(Nc3ccc(C)cc3)n2)n(C)n1,> 64 µg/mL,–
Cc1sc(N)nc1-c1csc(Nc2cc(Cl)cc(Cl)c2)n1,8 to 16 µg/mL,–
COc1ccc(-c2cc(-c3csc(Nc4ccc(C)cc4)n3)on2)cc1,4 to 8 µg/mL,–
COc1ccc(-c2cc(-c3csc(Nc4cc(Cl)cc(Cl)c4)n3)on2)cc1,> 64 µg/mL,–
Cc1ccc(Nc2nc(-c3cc(C(=O)NC45CC6CC(CC(C6)C4)C5)no3)cs2)cc1,> 64 µg/mL,–
Cc1sc(Nc2cc(Cl)cc(Cl)c2)nc1-c1csc(Nc2cc(Cl)cc(Cl)c2)n1,> 64 µg/mL,–
Clc1cc(Cl)cc(Nc2nc(-c3c[nH]nn3)cs2)c1,> 64 µg/mL,–
Cc1ccc(Nc2nc(-c3nc(N)sc3C)cs2)cc1,16 to 32 µg/mL,–
Cn1nc(C(=O)O)cc1-c1csc(Nc2cc(Cl)cc(Cl)c2)n1,> 64 µg/mL,–
Cc1ccc(Nc2nc(-c3cc(C(=O)O)nn3C)cs2)cc1,> 64 µg/mL,–
NNC(=O)c1ccncc1 [ISONIAZID],0.22 to 0.44 µM,–
CNC(=O)c1cc(-c2csc(Nc3ccc(C)cc3)n2)on1,> 64 µg/mL,–
Cc1ccc(Nc2nc(-c3nc(Nc4ccc(C)cc4)sc3C)cs2)cc1,4 to 8 µg/mL,–
Cc1ccc(Nc2nc(-c3cc(C(=O)Nc4ccccc4)no3)cs2)cc1,0.33 to 0.66 µM,MIC90 (Pseudomonas aeruginosa): 100 µg/mL; CLint scaled at 1 µM [3]: 17.8 mL/min/kg; half-life at 1 µM [4]: 35.1 min; MIC90 [5]: 1 µg/mL; IC50 [6]: 186 µM; MIC90 (Escherichia coli): 100 µg/mL; MIC90 (Staphylococcus aureus): > 100 µg/mL; MIC90 (Enterococcus faecium): 100 µg/mL; MIC90 (Candida albicans): > 100 µg/mL; MIC90 [7]: 2 µg/mL; MIC90 [8]: 2 µg/mL; Activity index [9]: 0.22; selectivity ratio [1]: > 500
COc1ccc(-c2csc(Nc3ccc(C)cc3)n2)cc1,3.8 µg/mL,–
O=C(O)c1cc(-c2csc(Nc3cc(Cl)cc(Cl)c3)n2)on1,> 64 µg/mL,–
Cc1ccc(Nc2nc(-c3cc(-c4nccs4)no3)cs2)cc1,> 64 µg/mL,–

Structure (SMILES),MIC90 [2],further results
Cc1ccc(Nc2nc(-c3cc(C(N)=O)no3)cs2)cc1,> 64 µg/mL,–
CC(=O)c1nc(Nc2cc(Cl)cc(Cl)c2)sc1C,> 64 µg/mL,–
CCN(CC)C(=O)c1cc(-c2csc(Nc3ccc(C)cc3)n2)on1,16 to 32 µg/mL,–
CCOC(=O)c1cc(-c2csc(Nc3cc(Cl)cc(Cl)c3)n2)on1,4 to 8 µg/mL,CLint scaled at 1 µM [3]: 189 mL/min/kg; half-life at 1 µM [4]: 3.3 min
CC(=O)c1nc(Nc2ccc(C)cc2)sc1C,> 64 µg/mL,–
Cc1ccc(Nc2nc(-c3cc(CO)no3)cs2)cc1,16 to 32 µg/mL,–
Cc1ccc(Nc2nc(-c3cc(C(=O)N4CCCCC4)no3)cs2)cc1,16 to 32 µg/mL,–
Cc1ccc(Nc2nc(-c3cc(C(=O)Nc4ccccn4)no3)cs2)cc1,0.16 to 0.32 µM,MIC90 (Pseudomonas aeruginosa): 100 µg/mL; CLint scaled at 1 µM [3]: 38.8 mL/min/kg; half-life at 1 µM [4]: 16.1 min; MIC90 [5]: 1 µg/mL; IC50 [6]: 140 µM; MIC90 (Escherichia coli): 100 µg/mL; MIC90 (Staphylococcus aureus): 100 µg/mL; MIC90 (Enterococcus faecium): 100 µg/mL; MIC90 (Candida albicans): 100 µg/mL; MIC90 [7]: 2 µg/mL; MIC90 [8]: 1 µg/mL; Activity index [9]: 0.17
Cc1ccc(Nc2nc(-c3cc(C(=O)O)no3)cs2)cc1,> 64 µg/mL,CLint scaled at 1 µM [3]: 43.7 mL/min/kg; half-life at 1 µM [4]: 14.3 min
CCOC(=O)c1cc(-c2csc(Nc3ccc(C)cc3)n2)n(C)n1,16 to 32 µg/mL,–
Cc1ccc(Nc2nc(-c3ccncc3)cs2)cc1,> 64 µg/mL,–
O=C(NC12CC3CC(CC(C3)C1)C2)c1cc(-c2csc(Nc3cc(Cl)cc(Cl)c3)n2)on1,> 64 µg/mL,–
Clc1cc(Cl)cc(Nc2nc(-c3ccncc3)cs2)c1,> 64 µg/mL,–
CCOC(=O)c1cc(-c2csc(Nc3cc(Cl)cc(Cl)c3)n2)n(C)n1,> 64 µg/mL,–
CCOC(=O)c1cc(-c2csc(Nc3ccc(C)cc3)n2)on1,1.5 to 3 µM,CLint scaled at 1 µM [3]: > 400 mL/min/kg; half-life at 1 µM [4]: < 1 min
c1cc(Nc2nc(-c3ccncc3)cs2)ccn1,> 64 µg/mL,–
CCN(CC)C(=O)c1cc(-c2csc(Nc3cc(Cl)cc(Cl)c3)n2)n(C)n1,> 64 µg/mL,–
